From ChEMBL document CHEMBL1649062, “Integration of lead optimization with crystallography for a membrane-bound ion channel target: discovery of a new class of AMPA receptor positive allosteric modulators” (J Med Chem, 2011)
Activity calls are given as the source filed them.

Legend:
[1] = target: T1, Glutamate receptor 2 (Homo sapiens, UniProt P42262); assay: Allosteric modulation of human recombinant GluA2 receptor flip isoform expressed in HEK293 cells assessed as potentiation of glutamate-induced calcium influx by Fluo-4/FLIPR method; type: cell-based
In short: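 Stable GluA2 flip (unedited) cell line grown in DMEM/F12 with 10% FBS and seeded to confluence 2-3 days before use. Cells washed in HEPES buffer (pH 7.3) and loaded with 2 μM Fluo-4 AM for 60 min at room temperature. On FLIPR, compound was added 5 min before 100 μM glutamate. pEC50 and asymptotic maximum are relative to the maximal response to cyclothiazide, n ≥ 3.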

[2] = Distribution coefficient, log D of the compound; type: physicochemical; details: octanol/water
[3] = target: Cytochrome P450 2D6 (Homo sapiens, UniProt P10635); assay: Inhibition of human CYP2D6 by fluorescence assay; type: ADME
In short: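 Recombinant human CYP bactosomes (0.1 mg/mL) in 50 mM potassium phosphate pH 7.4, preincubated 10 min at 37 °C with test compound (0.1-10 μM, 7 concentrations) and fluorogenic substrate. Substrates: ethoxyresorufin 0.5 μM (1A2), FCA 50 μM (2C9), BMC 10 μM (2C19), MMC 10 μM (2D6), DEF 1 μM or 7-BQ 25 μM (3A4). Reaction started with NADPH regenerating system; metabolite formation read over 10 min. IC50 from percent of control rate; miconazole control; triplicate.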

[4] = Plasma protein binding in rat at 3 mg/kg, po; type: ADME, organism-based; parameters: dose 3 mg/kg, route oral; details: read-out: PPB (converted)
[5] = system: Brain; assay: Brain tissue binding in rat at 3 mg/kg, po; type: ADME, organism-based; parameters: dose 3 mg/kg, route oral; details: in vivo
[6] = Apparent permeability of the compound; type: ADME; details: not told
In short: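 Artificial membrane permeability: donor holds 10 mM sample in pH 7.05 phosphate buffer with 0.5% hydroxypropylcyclodextrin. Membrane is 1.8% phosphatidylcholine and 1% cholesterol in decane. Donor and acceptor concentrations measured by LCMS after 3 h at room temperature; permeability expressed in nm/s.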

[7] = Clearance in Sprague-Dawley rat at 2.5 mg/kg, iv and 3 mg/kg, po; type: ADME, organism-based; details: in vivo
In short: (§1)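 Male animals, n = 3 per species, given single iv and oral doses. Values are mean and range. Blood clearance is also expressed as % of liver blood flow, taken as (mL/min)/kg: rat 85, dog 31, minipig 30, cynomolgus monkey 44.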

[8] = Clearance in cynomolgus monkey at 0.25 mg/kg, iv and 1 mg/kg, po; type: ADME, organism-based, Macaca fascicularis; details: in vivo; in short: as §1
[9] = Volume of distribution at steady state in Gottingen minipig at 0.5 mg/kg, iv and 1 mg/kg, po; type: ADME, organism-based, Sus scrofa; details: pig, in vivo, read-out: Vdss
In short: (§2)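 Male animals, n = 3 per species, given single iv and oral doses: Sprague-Dawley rat 2.5 iv / 3 po mg/kg; beagle dog 0.25 / 0.5; Göttingen minipig 0.5 / 1; cynomolgus monkey 0.25 / 1. Blood sampled; Vss from iv; bioavailability and Vss as mean [range]; Tmax as median [range].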

[10] = Volume of distribution at steady state in cynomolgus monkey at 0.25 mg/kg, iv and 1 mg/kg, po; type: ADME, organism-based, Macaca fascicularis; details: in vivo, read-out: Vdss; in short: as §2
[11] = Half life in Sprague-Dawley rat at 2.5 mg/kg, iv; type: ADME, organism-based; parameters: dose 2.5 mg/kg, route intravenous; details: in vivo; in short: as §1
[12] = Oral bioavailability in Gottingen minipig at 1 mg/kg; type: ADME, organism-based, Sus scrofa; details: pig, in vivo; in short: as §2
[13] = Cmax in Swiss Beagle dog at 0.5 mg/kg, po; type: ADME, organism-based, Canis lupus familiaris; parameters: dose 0.5 mg/kg, route oral; details: in vivo
[14] = Cmax in Gottingen minipig at 1 mg/kg, po; type: ADME, organism-based, Sus scrofa; parameters: dose 1 mg/kg, route oral; details: pig, in vivo
[15] = Tmax in Swiss Beagle dog at 0.5 mg/kg, po; type: ADME, organism-based, Canis lupus familiaris; parameters: dose 0.5 mg/kg, route oral; details: in vivo; in short: as §2
[16] = Half life in Sprague-Dawley rat at 3 mg/kg, po; type: ADME, organism-based; parameters: dose 3 mg/kg, route oral; details: in vivo
[17] = Half life in cynomolgus monkey at 1 mg/kg, po; type: ADME, organism-based, Macaca fascicularis; parameters: dose 1 mg/kg, route oral; details: in vivo
[18] = system: Hepatocyte; assay: Intrinsic clearance in cryopreserved rat hepatocytes assessed per gram of tissue; type: ADME, cell-based, Liver
In short: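 Cryopreserved hepatocytes at 70 000 cells/mL; intrinsic clearance expressed per gram of liver; single determination (human also n = 3).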

[19] = target: T1, Glutamate receptor 2; assay: Allosteric modulation of human recombinant GluA2 receptor flip isoform expressed in HEK293 cells assessed as potentiation of glutamate-induced calcium influx by Fluo-4/FLIPR method relative to cyclothiazide; type: cell-based
In short: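 Stable GluA2 flip (unedited) cells seeded to confluence 2-3 days before assay; washed in HEPES buffer (145 NaCl, 5 KCl, 2 CaCl2, 1 MgCl2, 5.5 glucose, pH 7.3), loaded with 2 μM Fluo4-AM 60 min at room temperature. FLIPR dual addition: compound 5 min before 100 μM glutamate; fluorescence rise expressed against maximal cyclothiazide response, fitted pEC50 and Asym max; n ≥ 3.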

[20] = target: Glutamate receptor 2 (Rattus norvegicus) (UniProt P19491); assay: Allosteric modulation of GluA2 receptor flip isoform in rat hippocampal neuron at 10 nM by whole cell patch-clamp electrophysiology; details: Hippocampus
In short: (§3)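 Rat cultured hippocampal neurons; 30 μM AMPA applied for 2 s, with compound co-applied at 10 nM or 10 μM. Read-out is the increase in charge transfer, taken as the area under the current curve.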

[21] = target: Glutamate receptor 2 (Rattus norvegicus) (UniProt P19491); assay: Allosteric modulation of GluA2 receptor flip isoform in rat hippocampal neuron at 10 uM by whole cell patch-clamp electrophysiology; type: tissue-based; details: Hippocampus; in short: as §3
[22] = target: T1, Glutamate receptor 2; assay: Allosteric modulation of human recombinant GluA2 receptor flip isoform expressed in HEK293 cells at 10 uM by whole cell patch-clamp electrophysiology; type: cell-based
In short: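 Perforated-patch (amphotericin B) voltage clamp of HEK293 cells stably expressing human GluA2 flip (unedited) homotetramers, held at -60 mV. Extracellular solution in mM: 140 NaCl, 2 KCl, 1 MgCl2, 2 CaCl2, 12 HEPES, 10 D-glucose, pH 7.35. Currents evoked by 1 mM glutamate; compound at 100 nM or 10 μM. Read-out is percent increase in charge transfer (area under curve).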

[23] = system: Rattus norvegicus; assay: Neurotoxicity in Lister Hooded rat assessed proconvulsant effect at 30 mg/kg, ip by MEST test; type: toxicity, organism-based; parameters: dose 30 mg/kg, route intraperitoneal; details: in vivo
In short: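 Male Lister Hooded rats pretreated with compound, saline vehicle or picrotoxin 30 min before corneal electroshock (CC50 about 60–70 mA, 0.1 ms); tonic and tonic-clonic seizure threshold scored; brain concentrations taken from satellite rats sampled right after testing.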

[24] = system: Brain; assay: Drug level in Lister Hooded rat assessed per gram of tissue at 30 mg/kg, ip; type: ADME, organism-based; parameters: dose 30 mg/kg, route intraperitoneal; details: in vivo
In short: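 Male Lister Hooded rats pretreated 30 min before the maximal electroshock threshold test with compound or saline vehicle; picrotoxin served as positive control. Corneal current applied, CC50 about 60-70 mA, 0.1 ms. Brain levels measured in satellite rats sampled immediately after testing.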

[25] = system: Brain; assay: Drug level in Lister Hooded rat assessed per gram of tissue at 0.1 mg/kg, ip; type: ADME, organism-based; parameters: dose 0.1 mg/kg, route intraperitoneal; details: in vivo
In short: (§4)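 Male Lister Hooded rats (n = 9-12/group) tested for reversal of a 24 h delay-induced deficit in novel object recognition. Significant doses flagged. Brain concentrations measured in the study animals at the end of the test.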

[26] = system: Brain; assay: Drug level in Lister Hooded rat assessed per gram of tissue at 0.3 mg/kg, ip; type: ADME, organism-based; parameters: dose 0.3 mg/kg, route intraperitoneal; details: in vivo; in short: as §4
[27] = system: Brain; assay: Drug level in Lister Hooded rat assessed per gram of tissue at 1 mg/kg, ip; type: ADME, organism-based; parameters: dose 1 mg/kg, route intraperitoneal; details: in vivo; in short: as §4
[28] = system: Rattus norvegicus; assay: Cognitive enhancing effect in Lister Hooded rat assessed as reversal of 24 hrs delay-induced cognitive deficit at 1 mg/kg, ip by novel object recognition test

T1 sequence (P42262 whole entry, canonical isoform): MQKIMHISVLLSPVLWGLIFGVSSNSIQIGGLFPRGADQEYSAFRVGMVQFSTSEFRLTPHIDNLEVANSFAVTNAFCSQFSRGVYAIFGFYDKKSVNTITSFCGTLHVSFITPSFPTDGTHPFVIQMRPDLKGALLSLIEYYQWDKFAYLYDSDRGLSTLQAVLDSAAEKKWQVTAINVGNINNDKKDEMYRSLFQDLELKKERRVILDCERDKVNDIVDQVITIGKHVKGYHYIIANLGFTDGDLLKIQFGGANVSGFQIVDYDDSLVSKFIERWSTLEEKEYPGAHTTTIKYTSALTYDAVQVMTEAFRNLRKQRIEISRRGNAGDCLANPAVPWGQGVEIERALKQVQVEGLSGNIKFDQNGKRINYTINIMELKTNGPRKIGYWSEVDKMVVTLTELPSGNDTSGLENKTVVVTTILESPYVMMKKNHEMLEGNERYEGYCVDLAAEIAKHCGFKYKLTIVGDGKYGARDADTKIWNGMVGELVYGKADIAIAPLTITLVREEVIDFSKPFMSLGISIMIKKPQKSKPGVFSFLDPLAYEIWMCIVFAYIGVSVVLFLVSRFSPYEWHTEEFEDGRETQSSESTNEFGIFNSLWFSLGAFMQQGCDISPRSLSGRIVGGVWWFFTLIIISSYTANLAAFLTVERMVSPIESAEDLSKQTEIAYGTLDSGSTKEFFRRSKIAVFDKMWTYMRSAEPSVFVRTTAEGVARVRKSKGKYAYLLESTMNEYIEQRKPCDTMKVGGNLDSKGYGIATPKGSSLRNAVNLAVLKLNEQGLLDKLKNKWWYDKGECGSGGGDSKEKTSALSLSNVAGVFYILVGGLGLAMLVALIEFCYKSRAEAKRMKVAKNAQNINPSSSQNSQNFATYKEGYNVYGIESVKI
Chain of Glutamate receptor 2 (Rattus norvegicus) (P19491 whole entry, canonical isoform): as the sequence (P42262 whole entry, canonical isoform) above, with M191T, T291A, R764G, A852P counted along it
Chain of Cytochrome P450 2D6 (P10635 whole entry): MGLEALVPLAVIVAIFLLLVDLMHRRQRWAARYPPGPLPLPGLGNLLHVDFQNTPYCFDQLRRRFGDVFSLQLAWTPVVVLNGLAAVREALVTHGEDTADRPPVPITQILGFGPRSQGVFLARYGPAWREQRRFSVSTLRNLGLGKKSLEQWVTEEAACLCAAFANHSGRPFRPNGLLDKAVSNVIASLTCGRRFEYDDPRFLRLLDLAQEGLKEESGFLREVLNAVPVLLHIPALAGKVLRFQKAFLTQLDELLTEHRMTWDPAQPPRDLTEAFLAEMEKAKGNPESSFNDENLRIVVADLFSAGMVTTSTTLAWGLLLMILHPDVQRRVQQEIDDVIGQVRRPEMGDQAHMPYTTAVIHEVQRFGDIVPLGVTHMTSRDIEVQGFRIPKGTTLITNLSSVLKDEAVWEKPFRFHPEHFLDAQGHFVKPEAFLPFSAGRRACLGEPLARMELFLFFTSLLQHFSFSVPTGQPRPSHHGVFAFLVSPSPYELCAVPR

- EC50 [1]: 10 µM
- logD [2]: 3
- IC50 [3]: 6 µM
- fraction unbound [4]: 0.01
- Brain tissue binding (% bound) [5]: 99.4%
- Papp [6]: 41.5 ×10⁻⁶ cm/s
- clearance [7]: 40 mL/min/kg
- clearance [8]: 38 mL/min/kg
- Vd [9]: 3.2 L/kg
- Vd [10]: 1.6 L/kg
- half-life [11]: 1.4 h
- bioavailability [12]: 13%
- Cmax [13]: 14 ng/mL
- Cmax [14]: 29 ng/mL
- Tmax [15]: 0.6 h
- half-life [16]: 2.3 h
- half-life [17]: 1.4 h
- CL [18]: 2.3 mL/min/g
- Activity [19]: 123%
- Activity [20]: 37%
- Activity [21]: 62%
- Activity [22]: 600%
- Drug uptake [24]: 4686 ng/g
- Drug uptake [25]: 9 ng/g
- Drug uptake [26]: 19 ng/g
- Drug uptake [27]: 97 ng/g
SMILES: O=C(c1ccc(-n2nc(C(F)(F)F)c3c2CCCC3)cc1)N1CCCC1
- Activity [23]: Non-toxic
- Activity [28]: Active
